In ChEMBL document CHEMBL1128586, “Antihyperglycemic N-sulfonyl-1a,2,6,6a-tetrahydro-1H,4H- [1,3]dioxepino[5,6-b]azirines: synthesis, X-ray structure analysis, conformational behavior, quantitative structure-property relationships, and quantitative structure-activity relationships” (J Med Chem, 1995):

What was measured:
Type in all cases: functional
Mus musculus [1] = experiment: Effect on blood glucose levels in healthy mice at subcutaneous dose of 20 mg/kg at 60 min
How it was run: (§1)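 Healthy (nondiabetic) fasted animals: CBA mice (20-25 g) or Fischer rats (160-200 g), fasted 16 h before treatment. Single iv or sc dose given at zero time; drug dissolved in minimal DMSO, diluted with 0.9% saline. Tail-vein blood sampled over time; glucose measured by enzymatic-colorimetric kit, expressed as mmol/L whole blood; group sizes 6-12.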

Rattus norvegicus [2] = experiment: Effect on blood glucose levels in healthy rat at subcutaneous dose of 20 mg/kg at 60 min; how it was run: as §1
Mus musculus [3] = experiment: Effect on blood glucose levels in healthy mice at subcutaneous dose of 20 mg/kg at 0 min; how it was run: as §1
Mus musculus [4] = experiment: Effect on blood glucose levels in healthy mice at intravenous dose of 20 mg/kg at 60 min; how it was run: as §1
Mus musculus [5] = experiment: Effect on blood glucose levels in healthy mice at subcutaneous dose of 20 mg/kg at 120 min; how it was run: as §1
Mus musculus [6] = experiment: Effect on blood glucose levels in healthy mice at intravenous dose of 5 mg/kg at 0 min; how it was run: as §1
Mus musculus [7] = experiment: Effect on blood glucose levels in healthy mice at subcutaneous dose of 100 mg/kg at 0 min; how it was run: as §1
Mus musculus [8] = experiment: Effect on blood glucose levels in healthy mice at intravenous dose of 5 mg/kg at 40 min; how it was run: as §1
Mus musculus [9] = experiment: Effect on blood glucose levels in healthy mice at intravenous dose of 5 mg/kg at 60 min; how it was run: as §1
Mus musculus [10] = experiment: Effect on blood glucose levels in healthy mice at intravenous dose of 20 mg/kg at 0 min; how it was run: as §1
Mus musculus [11] = experiment: Effect on blood glucose levels in healthy mice at subcutaneous dose of 100 mg/kg at 120 min; how it was run: as §1
Mus musculus [12] = experiment: Effect on blood glucose levels in healthy mice at subcutaneous dose of 100 mg/kg at 60 min; how it was run: as §1
Rattus norvegicus [13] = experiment: Effect on blood glucose levels in healthy rat at subcutaneous dose of 20 mg/kg at 0 min; how it was run: as §1
Mus musculus [14] = experiment: Hypoglycemic effect of compound 1 hr after subcutaneous administration of a 20 mg/kg dose in alloxanized mice and expressed as hypoglycemic activity ratio (hAR) taking metformin as standard
How it was run: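 Alloxan-diabetic CBA mice (65 mg/kg iv alloxan, used after 48 h) received 20 mg/kg sc in DMSO/saline. Glucose was measured enzymatically in tail-vein blood and expressed as %BGL at 1 h. HAR = (100 − %BGL of compound)/(100 − %BGL of metformin), with metformin tested at the same dose and route.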

Mus musculus [15] = experiment: Effect on blood glucose levels in healthy mice at intravenous dose of 20 mg/kg at 40 min; how it was run: as §1
Mus musculus [16] = experiment: Hypoglycemic effect of compound 1 hr after subcutaneous administration of 20 mg/kg dose in alloxanized mice and expressed as percent of initial blood glucose level
How it was run: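 CBA mice of either sex, 20-25 g, made diabetic by single tail-vein alloxan monohydrate 65 mg/kg and tested 48 h later. Compound given sc at 20 mg/kg, dissolved in minimal DMSO and diluted with 0.9% saline. Tail-vein blood sampled before dosing and at 1 h. Glucose measured by enzymatic-colorimetric kit and expressed as percent of the initial sample.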

Compound | HAR (Mus musculus [14]) | BGL (Mus musculus [16]) [%] | further results
CC(=O)Nc1ccc(S(=O)(=O)N2[C@@H]3COCOC[C@@H]32)cc1 (stereo partly specified) | 4.5 | 37 | Blood glucose (Mus musculus [1]): 14.41 mM (l of whole blood)-1; Blood glucose (Rattus norvegicus [2]): 5.44 mM (l of whole blood)-1; Blood glucose (Mus musculus [3]): 12.43 mM (l of whole blood)-1; Blood glucose (Mus musculus [4]): 8.82 mM (l of whole blood)-1; Blood glucose (Mus musculus [5]): 13.15 mM (l of whole blood)-1; Blood glucose (Mus musculus [6]): 8.35 mM (l of whole blood)-1; Blood glucose (Mus musculus [7]): 11.72 mM (l of whole blood)-1; Blood glucose (Mus musculus [8]): 8.61 mM (l of whole blood)-1; Blood glucose (Mus musculus [9]): 8.72 mM (l of whole blood)-1; Blood glucose (Mus musculus [10]): 8.83 mM (l of whole blood)-1; Blood glucose (Mus musculus [11]): 13.17 mM (l of whole blood)-1; Blood glucose (Mus musculus [12]): 12.09 mM (l of whole blood)-1; Blood glucose (Rattus norvegicus [13]): 5.52 mM (l of whole blood)-1; Blood glucose (Mus musculus [15]): 9.3 mM (l of whole blood)-1
Cc1ccc(S(=O)(=O)N2[C@@H]3COCOC[C@@H]32)cc1 (stereo partly specified) | 0.42 | 94 | –
O=S(=O)(c1ccc(Br)cc1)N1[C@@H]2COCOC[C@@H]21 (stereo partly specified) | -0.5 | 107 | –
O=S(=O)(c1ccccc1)N1[C@@H]2COCOC[C@@H]21 (stereo partly specified) | 3.36 | 53 | –
CC(=O)Nc1ccc(S(=O)(=O)N2[C@@H]3CO[C@H](C(C)C)OC[C@@H]32)cc1 (stereo partly specified) | 1.08 | 84.8 | –
CC(=O)Nc1ccc(S(=O)(=O)N2[C@@H]3CO[C@@H](C(C)C)OC[C@@H]32)cc1 (stereo partly specified) | 1.07 | 85 | –
CC(C)[C@@H]1OC[C@@H]2[C@H](CO1)N2S(=O)(=O)c1ccc([N+](=O)[O-])cc1 (stereo partly specified) | 1.57 | 78 | –
O=S(=O)(c1ccc(F)cc1)N1[C@@H]2COCOC[C@@H]21 (stereo partly specified) | 1.71 | 76 | –
COc1ccc(S(=O)(=O)N2[C@@H]3COCOC[C@@H]32)cc1 (stereo partly specified) | 1.57 | 78 | –
O=S(=O)(c1ccc(Cl)cc1)N1[C@@H]2COCOC[C@@H]21 (stereo partly specified) | 1.64 | 77 | –
CN(C)C(=N)NC(=N)N [METFORMIN] | 1 | 86 | –
